Data set [1] has as its system HOP-92. Put plainly: Growth inhibition of human HOP92 cells after 48 hrs by MTT assay. Format: functional. Conditions: HOP-92, 48 h; call rule not given here. The procedure, abridged:
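Cancer cell lines sourced from the National Cancer Institute (USA). Cells kept in appropriate growth medium at 37 °C, 95% humidity, 5% CO2. Antiproliferation read by tetrazolium (MTT) assay. GI50 values were determined only for compounds selected after an initial single-concentration screen.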
Background: Tetrazolium assays rely on reduction of a dye to a coloured formazan, in cell work by metabolically active cells.

For data set [2], the system named is MIA PaCa-2. Put plainly: Induction of apoptosis in human MIAPaCa2 cells at 1.5 uM after 24 hrs by propidium iodide staining-based flow cytometric method relative to control. Format: functional.
The test system of data set [3] is MIA PaCa-2. Put plainly: Induction of apoptosis in human MIAPaCa2 cells assessed as caspase-7 cleavage by Western blot method. Format: functional, cell-based. The procedure, abridged: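 Lysate protein quantified against a BSA standard; 70 μg resolved by SDS-PAGE, transferred to PVDF overnight at 4 °C, 30 V; blocked 1 h in 5% nonfat milk/TBST; primary antibodies 2–4 h, HRP anti-mouse secondary 1 h; ECL detection on X-ray film.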

Data set [4] is described as follows: Intrinsic clearance in monkey hepatocytes assessed per million cells at 3 uM after 180 mins by LC-MS/MS analysis. Format: ADME, cell-based, Macaca mulatta, Hepatocyte. Conditions: rhesus monkey, read-out: CLH.
Data set [5] is described as follows: AUC (0 to t) in BALB/c mouse at 1 mg/kg, iv by LC-MS/MS analysis. The conditions noted are these: in vivo. Format: ADME, organism-based.
The test system of data set [6] is Kidney. The data set is described as follows: Drug uptake in BALB/c mouse kidney at 30 mg/kg, po after 8 hrs. Format: ADME, organism-based. The conditions noted are these: in vivo.
The target in data set [7] is CYP3A4 (Homo sapiens, UniProt P08684). The data set is described as follows: Inhibition of human CYP3A4 at 2 uM using fluorogenic substrate after 30 mins by fluorometric method relative to control. Format: ADME. Conditions: probe fluorogenic substrate.
Chain of CYP3A4 (P08684 whole entry): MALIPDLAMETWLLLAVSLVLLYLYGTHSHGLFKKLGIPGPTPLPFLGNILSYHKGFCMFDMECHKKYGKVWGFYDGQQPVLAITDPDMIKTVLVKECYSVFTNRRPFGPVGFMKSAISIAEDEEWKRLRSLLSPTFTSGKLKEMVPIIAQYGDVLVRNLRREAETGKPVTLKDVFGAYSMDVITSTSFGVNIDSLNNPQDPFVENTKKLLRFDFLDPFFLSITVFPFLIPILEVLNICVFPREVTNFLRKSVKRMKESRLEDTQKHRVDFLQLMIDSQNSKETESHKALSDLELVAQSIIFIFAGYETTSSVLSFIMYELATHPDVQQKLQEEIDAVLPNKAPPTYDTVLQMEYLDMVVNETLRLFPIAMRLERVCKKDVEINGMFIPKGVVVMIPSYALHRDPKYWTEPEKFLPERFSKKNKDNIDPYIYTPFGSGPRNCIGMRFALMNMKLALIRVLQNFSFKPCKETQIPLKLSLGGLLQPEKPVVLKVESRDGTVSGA

Turning to `CN1CC[C@H](c2c(O)cc(O)c3c(=O)cc(/C=C/c4c(Cl)cccc4Cl)oc23)[C@H](O)C1`, growth in data set [1] was halved (GI50) at 3000 nM. For the same compound, the Activity is 1.9% in data set [2] and “Dose-dependent effect” in data set [3]. Further, in data set [4], the hepatocyte CLint at 3 µM was 10.6 µL/min/1e6 cells. In data set [5], the AUC(0-t) – broadly, the area under the concentration-time curve up to a stated or last time point – is 0.525 µM·h. The Drug uptake entry in data set [6] was “Active”. Further, in data set [7], the inhibition (commonly how much of the control response was suppressed) at 0.5 h, 2 µM was found to be 40%.
